# This is a sample that favours compounds with a hit; in the whole collection about 3.1% have one here.
# Beta cell apopt: inhibitors of cytokine-induced beta cell apoptosis, primary screen, luminescence; INS-1E cytokine-induced death, ATP luminescence, 48 h; percent of positive-control rescue, neutral wells zero; protection from apoptosis, % (test concentration not listed); 300,000 compounds, 0.8% hits; AID 435005, 2010;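 active = Every replicate reaches about 75%, or at least half do and their mean reaches it too, limit read from the data; inconclusive = At least half of replicates reach the limit but their mean does not; inactive = Under half of replicates reach the limit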;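 also: 0% = cytokine-treated negative control wells and 100% = positive control rescue; higher means more ATP so stronger rescue from cytokine killing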
# TAG inh: inhibitors of triacylglycerol accumulation, primary screen, cell-based, uHTS, fluorescence, H9c2 | H9c2 cells, Nile Red lipid (TAG) fluorescence; cells loaded with 200 µM oleic acid | inhibition, % at 12.5 µM | 230,000 compounds, 0.66% hits | AID 651582, 2012;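 active = pattern-corrected inhibition of lipid staining of at least 50% with the nuclear-stain viability signal not falling by more than 50%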;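 also: 0% = DMSO wells and 100% = triacsin C control wells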
# CSC inhib: cancer stem cell viability inhibitors, primary screen, luminescence | 300,000 compounds, 1.1% hits | AID 2717, 2010 | cancer stem cell-like cells viability | inhibition, % at 7.5 µM; in the data active = inhibition above about 75%; inconclusive = no clear call, values can overlap the other calls; tested in HMLE shEcad cells
# Calb FLC: C. albicans growth inhibition with fluconazole, primary screen, CaCi-2 strain, Alamar Blue fluorescence | C. albicans CaCi-2 (fluconazole-resistant clinical isolate) + fluconazole, 48 h | growth inhibition, % (concentration not given with the values) | 300,000 compounds, 0.57% hits | AID 1979, 2009;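 active = growth inhibition above about 58% in most replicates, limit read from the data, passing the limit was not always enough; inconclusive = exactly half the replicates above a set limit; inactive = most replicates below a set limit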;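 also: all wells also contain fluconazole at 8 µg/ml as a sub-toxic cotreatment; 0% = median of DMSO wells and 100% = median of geldanamycin control wells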
# T cruzi inh: inhibitors of intracellular T. cruzi growth, primary screen, luminescence, NIH3T3 host cells; T. cruzi beta-gal in NIH3T3, 90 h; inhibition, % (concentration not given with the values); 300,000 compounds, 1.4% hits; AID 1885, 2009;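 active = mean inhibition across valid replicates above about 55%, limit read from the data; inconclusive = mean below that limit but half or more replicates reach it; inactive = mean below it, under half of replicates reach it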;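 also: signal also drops with host cell toxicity which is not excluded here; 0% = plate median of DMSO wells and 100% = zero luminescence signal; higher percent means less beta-gal luminescence so fewer parasites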
#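 Assay system: NIH/3T3 fibroblasts plus reporter T. cruzi. Amount: NIH/3T3 cells, 5,000 per well. Buffer or medium: DMEM, 2% fetal bovine serum. Doses: compound pinned at 50 nL/well, DMSO. Schedule: ≥90 h infection period, 3 h prior cell attachment. Signal: luminescent β-galactosidase signal after 60 min lysis. Read-out: parasite load inhibition, %.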
# Bfl-1 A1 inh: caspase 3/7 activation in MEF A1-2A-BIM cells, primary screen, A1 inhibitor project, cell-based, luminescence, HTS; 330,000 compounds, 0.066% hits; AID 2462, 2010; caspase activation, % (test concentration not listed); Caspase-Glo 3/7 luminescence, 3 h; percent of clofoctol response, vehicle zero;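 active = over half of replicate activation scores above 10%, or exactly half above 10 with the replicate mean above 10; inconclusive = replicate mean below 10 yet half the replicates above 10; inactive = over half of replicates below 10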
# The depositor's hits bear a star; ? = inconclusive; . = no result shown; + = active, no number.
SMILES,Beta cell apopt,TAG inh,CSC inhib,Calb FLC,T cruzi inh,Bfl-1 A1 inh
Nc1nc(Nc2cccc3ccccc23)nc(C2CCCC2=O)n1 (stereo not given),4.7,.,3.2,-1.2,4.7,-0.8
Cc1ccc(NC(=O)NC(=O)COc2c(F)c(F)cc(F)c2F)c(C)c1,-2.8,2.2,-14.1,.,.,1.1
c1ccc(N2CCN(c3nc(-c4ccccn4)nc4ccccc34)CC2)cc1,92.7*,-70.9,-3.9,17.5,48.9,0.7
CN1CCN(/N=C/c2ccc(-c3ccccc3)cc2)CC1,4.0,10.3,-19.2,-21.0,40.8,-0.2
CCS(=O)(=O)N1Cc2ccccc2CC1C(=O)Nc1ccc(F)c(F)c1F (stereo not given),0.8,.,-9.8,-6.9,-16.5,0.0
CCOc1ccc(CN2CCN(CC3=Cc4cccc(OC)c4OC3)CC2CCO)cc1 (stereo not given),-4.7,-14.9,2.7,-29.6,56.4*,1.2
O=C1c2ccc3c4c(ccc(c24)C(=O)N1c1cccc(O)c1)C(=O)N(c1cccc(O)c1)C3=O,117.8*,67.9*,12.0,-6.8,10.2,-0.8
CCN1CCN(C(c2cccnc2)c2c(NC(=O)c3ccco3)sc(C)c2C)CC1 (stereo not given),.,11.7,.,.,.,.
COc1ccc(-c2cn3cc([N+](=O)[O-])ccc3n2)cc1OC,4.8,9.5,-0.1,9.1,6.7,-1.2
Cc1cc(C)c2nc(NNC(=O)c3cc(-c4cccs4)nc4ccccc34)sc2c1,.,22.1,96.8*,82.5*,46.5,0.8
O=S(=O)(Nc1ccc(Cl)cn1)c1cccs1,-8.1,.,.,16.2,12.6,0.5
C=CCC[C@H](Cc1ccc(F)cc1)C(=O)OC[C@@H](Cc1c[nH]c2ccccc12)NC(=O)[C@H](CC=C)CC(=O)N(CCO)Cc1ccccc1,-13.1,56.5*,92.4*,.,.,-0.5
CCCCN(CC)CCNC(=O)c1cc2c(-c3ccc(Cl)cc3)nn(C)c2s1,20.3,.,112.1*,-5.3,57.1*,1.3
COc1ccc(-c2cc3nc(-c4ccccc4)cc(N4CCCC(O)C4)n3n2)cc1 (stereo not given),18.4,13.5,93.5*,-10.4,?,1.6
Nc1ccc(N=Nc2ccccc2)c2cccnc12,4.5,.,14.0,35.2,28.1,0.9
O=C1CC(SC(=Nc2ccccc2)Nc2ccccc2)C(=O)N1c1ccc(Cl)c(Cl)c1 (stereo not given),3.8,.,36.1,-1.9,55.4*,0.3
CC1=C(C(N)=O)C(c2ccccc2[N+](=O)[O-])n2ncnc2N1 (stereo not given),-3.7,.,-2.3,1.9,7.3,-0.1
O=C(NNC(=O)c1cc(-c2ccncc2)nc2ccccc12)c1ccccc1O,24.3,-6.3,40.1,85.5*,-13.0,0.0
CCCCN(C)CCNC(=O)c1ccc(Cn2c(=S)[nH]c3ccc(Br)cc3c2=O)cc1,1.9,11.8,15.8,-0.9,77.4*,-1.3
CN(Cc1ccccc1)S(=O)(=O)c1ccc(Cl)c(C(=O)NCc2cccnc2)c1,1.4,7.5,-13.4,7.3,0.3,0.0
COc1ccc(/C=N/Nc2cc(C)nc(-n3nc(C)cc3C)n2)cc1,90.0*,.,18.9,-5.6,43.8,0.2
CCN(CC)C(=O)C1CCCN(Cc2ccc(N(C)C)cc2)C1 (stereo not given),-1.8,.,-5.6,-23.8,71.5*,0.6
COc1ccc(NC(=O)COC(=O)C2CC(=O)N(c3ccc(C)cc3)C2)cc1 (stereo not given),-6.1,.,-11.3,-4.7,-13.4,-0.3
CCn1c(SCC(=O)NC2(C#N)CCCCC2)nc2ccccc2c1=O,-8.4,11.9,-16.0,0.1,10.6,0.8
Cc1cccc(-c2ccc3c(c2)C2CC3CCN2C)c1 (stereo not given),.,12.9,.,.,.,.
SMILES,Beta cell apopt,TAG inh,CSC inhib,Calb FLC,T cruzi inh,Bfl-1 A1 inh
O=C(Nc1ccc([N+](=O)[O-])cc1)c1cc(Cl)sc1Cl,.,.,-16.4,0.5,-10.8,2.6
CSCCC(NC(=O)c1ccco1)C(=O)NNC(=O)c1n[nH]c(=O)c2ccccc12 (stereo not given),-0.7,21.7,7.5,.,.,0.0
CCN1CCN(c2ccc(S(=O)(=O)N3CCCCC3)cc2NC(=O)Cc2ccc(Cl)c(Cl)c2)CC1,13.8,5.5,-3.1,9.4,63.0*,-1.1
COc1cc2c(cc1OC)-c1cc3ccc4c(c3c[n+]1CC2)OCO4,2.4,.,-25.7,21.0,47.9,-0.5
O=C(Nc1ccc(F)cc1)Nc1cc(OCC(F)(F)F)cc(OCC(F)(F)F)c1,105.9*,.,50.6,-0.8,44.3,1.7
Cc1nsc2c1ccc1ccccc12,0.7,12.3,-12.2,-20.2,-15.0,-1.1
O=C(CNC(=O)c1ccccc1O)N/N=C/c1cc(Br)ccc1OC(=O)/C=C/c1ccco1,88.5*,.,-2.2,-16.0,?,-0.6
O=C(CCn1c(=O)c2cccn2c2cccnc21)NCCCN1CCN(c2ccc(F)cc2)CC1,.,3.1,.,.,.,.
Cc1ccsc1C(=O)NCCc1nnc2ccccn12,-5.8,.,-11.1,-1.5,2.5,0.0
CN1C(=O)/C(=C/c2cc(N=Nc3ccccc3)ccc2O)SC1=S,4.3,.,+,-1.8,-3.7,-0.3
Cc1ccc(C(=O)Nc2cccc(C(=O)NC3CCCC3)c2)cc1,.,6.1,5.5,3.1,7.9,-0.2
O=C(Nc1ccc(S(=O)(=O)N2CCOCC2)cc1)c1ccc([N+](=O)[O-])cc1Cl,3.7,.,-5.3,-27.5,72.7*,-0.1
O=C1c2cccc(Sc3ccccc3)c2C(=O)c2c(Sc3ccccc3)cccc21,-9.1,78.0*,-4.8,-9.6,4.3,-1.1
C/C(=N\O)C1(C)N(O)C(C)(C)C(c2ccco2)=[N+]1[O-] (stereo not given),-3.3,.,.,-10.8,-3.6,0.5
C=CCn1c(NC(=O)c2ccc(Br)o2)c(C(=O)OCC)sc1=S,.,.,.,92.6*,-10.4,-0.2
O=C(O)c1ccccc1C(=O)Nc1ccccc1,.,-6.8,-1.9,-3.4,-10.1,-0.2
C[C@@H]1CC[C@H]2C(=O)N3[C@@H](CC[C@@H](C)[C@@H]3c3ccc(Br)cc3)C(=O)N2[C@H]1c1ccc(Br)cc1,0.7,-11.9,78.7*,8.4,12.9,-0.8
O=C(NCc1ccc(Cl)cc1)c1n[nH]c([N+](=O)[O-])c1Cl,-1.0,1.2,23.7,97.0*,1.5,-3.6
CCN(CC)C(=O)C1CCCN(C(=S)Nc2cccc3ccccc23)C1 (stereo not given),85.3*,7.5,16.2,4.0,8.4,1.5
CCCCNC(=S)N=Nc1c(O)n(Cc2ccccc2)c2ccccc12,8.0,.,80.1*,-12.3,9.1,-0.2

# Assay outcomes: PubChem, several laboratories
